# Assay outcomes (PubChem BioAssay)
# Wee1 stabilizer – human Wee1 degradation inhibition, primary screen; P30291; reporter increase, % at 5 µM; actives 1.2% (n = 220,000); HeLa Luc-Wee1K328M stability, luciferase luminescence; 100% = proteasome inhibitor MG132 effect;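 active = activation above the mean of all tested compounds plus 3 SD, set per screening run, cut at about 8.8% in these data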;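 note: cells exposed to compound for 20 h before luminescence read; 0% = DMSO alone and 100% = MG132 at 30 µM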
# INS promoter inh – TRM-6 insulin promoter activity inhibition. TRM-6 cells, insulin promoter-eGFP reporter, imaging; reporter expression induced with tamoxifen. inhibition, % at 2 µM. actives 0.9% (n = 130,000);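 active = inhibition above the mean plus 3 SD, with well images judged a real hit on visual review, cut at about 60% in these data, passing the limit was not always enough; inconclusive = inhibition over the cutoff but images rejected on review; inactive = inhibition not above the cutoff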
# Hsp70 act – switches on Hsp70 transcription; actives 0.04% (n = 200,000); HeLa Hsp70 promoter luciferase reporter, luminescence; scaled: vehicle 0, proteasome-inhibitor control 100%; activation, % at 10 µM;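 active = activation above the mean across all tested compounds plus 3 SD, cutoff set per campaign, cut at about 5.5% in these data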;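 note: 100% = MG132 at 30 µM as the positive control and 0% = DMSO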
# Mdm2 ligase inh – inhibitors of human Mdm2 E3 ubiquitin ligase | Q00987 | cell-based MDM2 ubiquitination luciferase reporter, 2 h; 0 = plate control, 100 = twice control, blank-subtracted | signal enhancement, % at 5 µM | actives 0.11% (n = 210,000);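 active = signal enhancement of 30% or more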;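 note: luminescence tracks abundance of the self-degrading MDM2-luciferase fusion protein; higher signal means inhibition of MDM2 E3 ligase activity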
# Target sequence (Q00987 whole entry, looked up, the tested form may be a part): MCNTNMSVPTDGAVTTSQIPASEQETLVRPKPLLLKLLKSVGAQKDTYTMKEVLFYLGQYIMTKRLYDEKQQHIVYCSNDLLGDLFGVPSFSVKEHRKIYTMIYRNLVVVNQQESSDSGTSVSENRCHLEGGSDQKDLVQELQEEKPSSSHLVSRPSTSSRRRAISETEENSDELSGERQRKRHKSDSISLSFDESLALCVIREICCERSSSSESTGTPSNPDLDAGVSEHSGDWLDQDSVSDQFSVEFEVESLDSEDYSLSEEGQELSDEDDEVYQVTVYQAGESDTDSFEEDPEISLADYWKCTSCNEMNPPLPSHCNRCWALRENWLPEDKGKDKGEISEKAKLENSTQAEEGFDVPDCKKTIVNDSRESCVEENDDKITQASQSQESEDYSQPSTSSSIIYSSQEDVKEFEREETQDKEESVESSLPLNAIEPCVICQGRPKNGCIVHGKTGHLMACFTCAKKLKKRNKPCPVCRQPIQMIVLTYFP
#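 Test system: stable mammalian line carrying autodegrading MDM2–luciferase fusion reporter; quantity: 2000 cells in each well; times: 4 h cell settling then 2 h compound exposure, 37 °C; detection: luminescence with SteadyLite reagent, 15 min at room temperature; evaluation: percent signal gain over controls, blank-subtracted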
# RBBP9 inhibitor – blocks human serine hydrolase RBBP9; recombinant RBBP9, FP-Rh probe fluorescence polarization; inhibition, % at 7.94 µM; AID 1515; actives 0.2% (n = 220,000);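 active = inhibition above the campaign mean of all tested compounds plus 3 SD, cut at about 14% in these data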;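 note: plate controls were DMSO wells with RBBP9 for no effect and wells lacking RBBP9 protein for full effect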
# Target sequence (O75884 whole entry, looked up): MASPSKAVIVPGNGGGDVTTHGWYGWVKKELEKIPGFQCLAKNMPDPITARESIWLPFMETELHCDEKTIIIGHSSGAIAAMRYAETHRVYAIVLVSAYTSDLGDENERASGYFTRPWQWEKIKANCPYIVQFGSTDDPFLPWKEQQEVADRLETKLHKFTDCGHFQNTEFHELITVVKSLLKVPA
#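 Controls: DMSO-treated enzyme wells and wells lacking RBBP9 | Material: RBBP9 protein | Technique: Fluorescence polarization | Replication: Single well per compound, no replicates | Buffer or medium: Tris-NaCl-Pluronic buffer, pH 8.0 | Timing: 30 min compound preincubation, 45 min probe labeling, 25 °C | Read-out basis: Percent inhibition from mP, scaled between DMSO and no-protein wells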
# Ins promoter up – MIN6 insulin promoter up-regulation; MIN6 insulin promoter-GFP reporter, high-content imaging; stronger effect = higher value; z-score at 5 µM; actives 0.3% (n = 190,000);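 active = z-score above 3 at 5 µM with at least 500 cells counted in the well; inconclusive = wells under 500 cells, flagged as cytotoxic or low count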
# * marks the source's active call; other numbers are inactive results; i = inactive; ? = inconclusive; · = no result given. Hits are enriched below; roughly 2.2% of the tested compounds scored in any of these assays.
SMILES,Wee1 stabilizer,INS promoter inh,Hsp70 act,Mdm2 ligase inh,RBBP9 inhibitor,Ins promoter up
CCN(CC)S(=O)(=O)c1cc(NC(=O)C(C)Nc2ccccc2N2CCOCC2)ccc1C (stereo not given),9.8*,·,-0.4,-18.7,-6.4,0.59
CC(C)CC(=O)N1CCN(S(=O)(=O)c2ccc(Cl)cc2)CC1,-4.1,13.3,-0.3,-1.4,-15.0,·
CCOc1ccc(-c2cc(C(=O)N3CCN(c4ccccn4)CC3)c3ccccc3n2)cc1,1.7,i,-0.3,-47.7,-3.0,0.21
O=C(CCc1nnc(-c2ccsc2)o1)N1CCc2c(Cl)cccc2C1,-0.5,-60.0,0.1,-6.2,-9.6,·
CCOC(=O)c1[nH]c2ccccc2c1NC(=S)Nc1ccccc1,0.5,52.4,-0.2,·,-9.9,0.71
O=C(CCCOc1ccccc1)Nc1ncccn1,-0.9,38.5,-0.2,-5.3,-10.5,-0.23
COc1ccc(/C=N/c2c(-c3ccco3)nc3ccccn23)cc1OC,9.0*,-136.7,-0.1,-7.8,-0.4,-0.53
COc1ccc(CN(C)CC(=O)Nc2cccc(S(N)(=O)=O)c2)c(OC)c1OC,-1.9,40.0,-0.5,4.6,-2.6,·
Nc1nc(SCC(=O)NCc2ccccc2)[nH]c(=O)c1NC(=O)c1ccccc1F,-1.7,-24.0,0.2,3.3,-7.4,0.6
Cc1ccc(CN(Cc2cc3cccc(C)c3[nH]c2=O)C(=S)NCCCN(C)C)cc1,-2.2,·,-0.3,3.2,-4.6,·
O=C(COc1ccc(Br)cc1Br)NC(=S)Nc1cccc(CO)c1,11.0*,0.0,-0.3,-4.7,3.1,-0.2
Cn1cnnc1SCC(=O)Nc1cc(S(=O)(=O)N2CCCCCC2)ccc1Cl,7.1,4.8,-0.1,1.7,1.7,0.23
c1cc2c3c(cccc3c1)C(N1CCCCC1)=N2,0.7,87.1*,-0.5,-2.2,3.0,-0.11
CCOC(=O)C1C(=O)C=C(/C=C/c2ccc(N(C)C)cc2)CC1c1ccccc1 (stereo not given),-1.8,·,-0.3,-6.9,-8.5,9.81*
CCN(CC)C(=O)Cn1cnc([N+](=O)[O-])n1,-2.8,-37.5,-0.5,-1.4,-8.7,-0.28
COc1ccc(OC)c(S(=O)(=O)NCCc2csc(-c3cccnc3)n2)c1,5.7,·,·,-7.9,4.7,-1.41
Cc1cc(C(=O)Nc2ccc(N3CCCCC3)cc2)no1,9.1*,·,·,-58.4,-5.6,-0.42
COC(=O)c1ccc(NC(=O)CNC(=O)C2CCCCC2)cc1,-2.1,·,-0.3,-23.1,-3.5,0.47
C=CCc1ccc(O)c(-c2cc(CC=C)ccc2O)c1,10.4*,·,0.1,8.7,-0.2,-0.18
Cc1cccc(-n2nc(C)cc2N)c1,-2.4,-14.3,-0.1,-26.5,-4.2,-0.68
O=C(COC(=O)c1c(Cl)ccc(Cl)c1Cl)NC1CCS(=O)(=O)C1 (stereo not given),-2.7,·,-0.1,-15.9,-2.8,-0.22
CC(=O)Nc1ccc(S(=O)(=O)Nc2ccc(S(=O)(=O)N3CCCC3)cc2)cc1,9.2*,37.5,-0.6,0.5,10.1,0.17
CC1(C)CC(NC(=O)CC2CCCCC2)CC(C)(C)N1,0.4,81.8*,0.0,-21.1,-8.7,·
CN1C(C(=O)NCc2cccc(C(F)(F)F)c2)CC2Cn3c(nc4cc5ccccc5cc43)C21 (stereo not given),·,·,·,7.0,·,-0.62
CCOC(=O)c1c(C)n(-c2ccc(C)cc2)c2c(C(C(C)=O)C(=O)O)c(Br)c(O)c(O)c12 (stereo not given),2.2,5.7,-0.1,-12.5,8.2,-0.19
SMILES,Wee1 stabilizer,INS promoter inh,Hsp70 act,Mdm2 ligase inh,RBBP9 inhibitor,Ins promoter up
COC(=O)c1ccccc1NC(=O)NC1CCCC1,9.5*,·,-0.1,2.3,1.7,-0.35
Cn1cc(CN2CCC(CO)CC2)c(-c2ccc(Oc3ccccc3)cc2)n1,-4.2,·,0.0,-0.5,-4.9,0.03
CCCCC(=O)/C=C/n1c(=S)oc2ccccc21,-2.2,-34.3,-0.2,68.5*,-5.2,·
O=[N+]([O-])c1cccc(/C=C/c2ccccn2)c1,10.0*,·,·,-6.5,-4.1,0.59
Cc1nc(SCC(O)CO)c([N+](=O)[O-])[nH]1 (stereo not given),-2.8,-292.9,-0.3,-15.1,-11.6,-0.03
Clc1ccc(-c2nnnn2-c2ccc(Cl)c(Cl)c2)cc1Cl,-2.4,-9.4,0.5,-7.5,-7.8,·
CS(=O)(=O)N(C(=O)NC(=O)NC12CC3CC(CC(C3)C1)C2)C1CCCCC1,-0.8,·,0.0,-17.1,-7.6,0.45
CC1CCN(C(=O)COC(=O)c2ccc3c(c2)OCO3)CC1,0.5,·,0.2,-9.5,-7.4,-0.18
NS(=O)(=O)c1cccc2cccnc12,-1.4,-54.5,-0.4,6.2,-8.6,5.52*
O=C(/C=C/c1ccc(N2CCCCC2)c([N+](=O)[O-])c1)c1ccc(O)cc1,3.0,83.3*,1.6,1.6,1.2,-0.11
COc1ccc(-n2nc3cc(C)c(NC(=O)C(C)C)cc3n2)cc1,0.7,·,0.1,-55.8,-1.7,0.47
CC1CCCCN1C(=O)Cn1nnc(-c2cccnc2)n1 (stereo not given),0.1,-50.0,0.2,0.5,-8.1,1.15
O=C(COC(=O)c1ccco1)NCC1CCCO1 (stereo not given),0.3,39.4,0.0,-6.9,-4.8,3.04*
O=C1CN(C(=O)COc2cccc(F)c2)c2ccccc2N1,-2.9,·,-0.3,-7.4,-2.5,-0.28
Cc1cc(=O)oc2c(CN(C)Cc3ccccc3)c(O)ccc12,4.1,3.5,-0.2,-5.1,0.9,0.1
N=C1S/C(=C\c2ccc(-c3cccc(Cl)c3)o2)C(=O)N1c1nccs1,0.1,·,0.0,36.4*,5.9,2.09
COc1ccccc1C(=O)/C=C/c1ccc(N2CCCCC2)c([N+](=O)[O-])c1,2.2,59.2,0.0,-12.2,-5.6,0.29
CC(C)n1cnc2c(N(C)c3ccccc3)nc(N(CCN(C)C)Cc3ccccc3)nc21,·,·,·,35.1*,·,-2.62
NC(=O)c1ccc(NC(=O)Cn2c(=O)n(-c3ccccc3)c(=O)c3oc4ccccc4c32)cc1,9.9*,·,0.0,-5.9,-0.9,-0.68
Clc1ccc(-c2nnc3n2CCCCC3)cc1,-2.0,41.9,-0.6,-2.6,-0.4,0.08
N/C(=N\OC(=O)C1CCCCC1)c1cccc([N+](=O)[O-])c1,-1.1,23.3,-0.1,-18.7,-0.1,3.01*
NS(=O)(=O)c1ccc(CCNC(=O)CSc2nc3ccsc3c(=O)n2CC2CCC(C(=O)O)CC2)cc1 (stereo not given),10.7*,18.2,-0.3,-3.2,-4.2,-0.41
N/C(=N\OC(=O)c1ccccc1Cl)c1ccccn1,1.1,-16.7,-0.7,-98.3,-4.3,·
Cn1c(CNC(=O)c2ccco2)nnc1SCC(=O)N1c2ccccc2Sc2ccccc21,0.6,-31.6,0.0,30.0*,-4.5,-1.56
CC(OC(=O)CCc1nc2ccccc2[nH]c1=O)c1ccccc1 (stereo not given),10.7*,-471.4,0.0,-0.2,-8.0,-0.75
Cc1ccc(-c2nnn(CC(=O)N(CC3CCCO3)C(C(=O)NC3CCCC3)c3ccc(O)cc3)n2)o1 (stereo not given),10.0*,-6.7,0.0,-12.7,-6.1,-0.04
CC(C)C(=O)n1nc(-c2cccnc2)nc1NCc1ccc(F)cc1,-1.0,·,0.3,-15.1,-3.0,0.31
